Experiment [1] has as its target Histone deacetylase 3/Nuclear receptor corepressor 2 (HDAC3/NCoR2) (Homo sapiens, UniProt O15379). As to the kind of experiment: Inhibition of human HDAC3/NCOR2 using p53 (379 to 382 residues) derived fluorogenic peptide RHKKAc. Format: protein-complex assay.
The species named for a further experiment is Homo sapiens. In words: Selectivity index, ratio of IC50 for human HDAC1 to IC50 for human HDAC3.
The target in experiment [2] is T1, Histone deacetylase 1 (Homo sapiens, UniProt Q13547). In words: Inhibition of human HDAC1 using p53 (379 to 382 residues) derived fluorogenic peptide RHKKAc.
T1 sequence (Q13547 whole entry, the tested form may be a part): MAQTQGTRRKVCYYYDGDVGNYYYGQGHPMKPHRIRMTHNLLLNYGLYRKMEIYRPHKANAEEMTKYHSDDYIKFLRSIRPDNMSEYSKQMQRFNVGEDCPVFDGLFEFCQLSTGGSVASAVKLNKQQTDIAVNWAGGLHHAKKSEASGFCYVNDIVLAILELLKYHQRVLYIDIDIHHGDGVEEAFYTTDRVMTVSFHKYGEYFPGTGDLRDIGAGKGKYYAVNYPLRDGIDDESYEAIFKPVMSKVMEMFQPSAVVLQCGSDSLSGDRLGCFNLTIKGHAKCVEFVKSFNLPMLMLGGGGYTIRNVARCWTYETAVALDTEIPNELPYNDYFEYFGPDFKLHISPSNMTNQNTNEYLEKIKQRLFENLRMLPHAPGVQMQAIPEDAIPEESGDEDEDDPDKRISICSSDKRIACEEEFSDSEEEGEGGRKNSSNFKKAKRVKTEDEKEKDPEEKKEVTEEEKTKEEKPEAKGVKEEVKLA
Experiment [3] deals with T2, Histone deacetylase 2 (Homo sapiens, UniProt Q92769). In words: Inhibition of human HDAC2 using p53 (379 to 382 residues) derived fluorogenic peptide RHKKAc.
T2 sequence (Q92769 whole entry, the tested form may be a part): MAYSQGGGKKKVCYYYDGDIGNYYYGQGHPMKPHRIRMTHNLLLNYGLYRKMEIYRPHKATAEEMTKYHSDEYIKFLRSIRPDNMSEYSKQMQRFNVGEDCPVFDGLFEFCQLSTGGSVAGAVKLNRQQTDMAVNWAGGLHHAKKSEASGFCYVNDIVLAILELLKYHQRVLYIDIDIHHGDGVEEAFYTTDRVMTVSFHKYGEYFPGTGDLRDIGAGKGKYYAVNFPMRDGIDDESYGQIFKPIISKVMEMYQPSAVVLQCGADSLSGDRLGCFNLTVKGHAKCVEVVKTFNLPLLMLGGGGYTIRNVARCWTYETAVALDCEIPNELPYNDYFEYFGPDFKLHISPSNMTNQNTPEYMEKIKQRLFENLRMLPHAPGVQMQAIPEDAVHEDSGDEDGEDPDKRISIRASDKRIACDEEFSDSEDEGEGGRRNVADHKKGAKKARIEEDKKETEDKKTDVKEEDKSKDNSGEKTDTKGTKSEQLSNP
Experiment [4] has as its target T3, Protein deacetylase HDAC6 (Homo sapiens) (UniProt Q9UBN7).
T3 sequence (whole entry): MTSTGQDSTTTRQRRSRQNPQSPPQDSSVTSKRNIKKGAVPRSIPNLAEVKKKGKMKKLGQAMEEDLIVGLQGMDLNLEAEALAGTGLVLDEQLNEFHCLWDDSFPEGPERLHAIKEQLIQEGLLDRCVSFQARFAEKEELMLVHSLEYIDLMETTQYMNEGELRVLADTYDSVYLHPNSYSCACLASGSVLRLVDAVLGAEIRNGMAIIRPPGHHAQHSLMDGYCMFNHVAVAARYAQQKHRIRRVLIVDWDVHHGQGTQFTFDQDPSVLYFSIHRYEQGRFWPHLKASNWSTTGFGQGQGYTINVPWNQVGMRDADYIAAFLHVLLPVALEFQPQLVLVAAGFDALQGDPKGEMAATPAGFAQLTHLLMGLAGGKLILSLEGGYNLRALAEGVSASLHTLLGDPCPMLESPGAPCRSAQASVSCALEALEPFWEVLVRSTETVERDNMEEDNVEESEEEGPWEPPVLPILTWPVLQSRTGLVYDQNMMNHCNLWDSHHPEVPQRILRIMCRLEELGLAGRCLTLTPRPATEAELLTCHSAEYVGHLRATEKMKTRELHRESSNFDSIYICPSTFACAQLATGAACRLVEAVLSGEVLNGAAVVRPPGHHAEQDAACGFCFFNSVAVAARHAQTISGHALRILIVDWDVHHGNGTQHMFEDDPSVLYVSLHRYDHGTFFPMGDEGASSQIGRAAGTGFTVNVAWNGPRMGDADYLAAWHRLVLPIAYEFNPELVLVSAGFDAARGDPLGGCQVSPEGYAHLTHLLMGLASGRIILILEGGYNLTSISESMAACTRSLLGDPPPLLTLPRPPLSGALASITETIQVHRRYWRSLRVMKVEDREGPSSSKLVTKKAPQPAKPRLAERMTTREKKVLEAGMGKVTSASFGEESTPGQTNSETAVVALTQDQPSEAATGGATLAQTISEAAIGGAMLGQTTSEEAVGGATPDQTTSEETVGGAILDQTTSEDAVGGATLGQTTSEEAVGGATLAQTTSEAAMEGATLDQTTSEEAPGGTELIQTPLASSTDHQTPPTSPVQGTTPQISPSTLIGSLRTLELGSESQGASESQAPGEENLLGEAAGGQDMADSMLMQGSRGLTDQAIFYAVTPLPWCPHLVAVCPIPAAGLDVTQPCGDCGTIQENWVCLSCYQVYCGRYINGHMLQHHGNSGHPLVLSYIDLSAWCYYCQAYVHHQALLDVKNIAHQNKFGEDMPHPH
In words: Inhibition of HDAC6 in human MDA-MB-231 cells assessed as increase in histone H3K9 acetylation at 0.1 to 2.5uM incubated for 48 hrs by Western blot method. The following applies: in the assay text read “tubulin acetylation” for “histone H3K9 acetylation”. Format: cell-based. In short, it runs like this: (§1)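 Cells treated 48 h at the indicated concentrations, with a reference HDAC inhibitor at 0.25 µM as positive control on each blot. Lysed in 1% SDS, 10 mM EDTA, 50 mM Tris-HCl pH 8.1 with protease/phosphatase inhibitors, then sonicated. Equal protein by SDS-PAGE on nitrocellulose. Primary antibodies 1:1000 overnight at 4°C, HRP secondary, ECL. Blots for pan-H3 and H3K9 acetylation, tubulin acetylation and Notch1.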

The target in experiment [5] is T4, Histone deacetylase 8 (Homo sapiens) (UniProt Q9BY41).
T4 sequence (whole entry): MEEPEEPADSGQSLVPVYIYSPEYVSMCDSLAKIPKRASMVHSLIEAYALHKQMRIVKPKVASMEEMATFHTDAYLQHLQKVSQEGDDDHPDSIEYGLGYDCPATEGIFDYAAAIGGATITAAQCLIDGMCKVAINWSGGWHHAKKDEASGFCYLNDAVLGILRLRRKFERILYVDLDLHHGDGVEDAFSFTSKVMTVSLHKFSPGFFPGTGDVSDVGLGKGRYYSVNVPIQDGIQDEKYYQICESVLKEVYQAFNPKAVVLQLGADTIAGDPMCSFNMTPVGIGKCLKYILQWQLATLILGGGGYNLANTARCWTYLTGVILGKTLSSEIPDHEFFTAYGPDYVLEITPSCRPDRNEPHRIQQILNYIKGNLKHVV
In words: Inhibition of HDAC8 in human MDA-MB-231 cells assessed as reduction in Notch1 expression at 0.1 to 2.5uM incubated for 48 hrs by Western blot method. Format: cell-based. In short, it runs like this: as §1

The target in experiment [6] is Histone deacetylase 3/Nuclear receptor corepressor 2 (HDAC3/NCoR2) (Homo sapiens) (UniProt O15379+Q9Y618). As to the kind of experiment: Inhibition of human HDAC3/NCOR2 at 1 uM using p53 (379 to 382 residues) derived fluorogenic peptide RHKKAc. Format: protein-complex assay. The gist of the method:
(§2)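 Isoform profiling run by a commercial vendor with compounds at 1 µM. Values are percent inhibition, each the average of two determinations.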

The target in experiment [7] is T1, Histone deacetylase 1. As to the kind of experiment: Inhibition of human HDAC1 at 1 uM using p53 (379 to 382 residues) derived fluorogenic peptide RHKKAc. In short, it runs like this: as §2
Experiment [8] has as its target T2, Histone deacetylase 2. As to the kind of experiment: Inhibition of human HDAC2 at 1 uM using p53 (379 to 382 residues) derived fluorogenic peptide RHKKAc. In short, it runs like this: as §2
For experiment [9], the target named is T4, Histone deacetylase 8 (Homo sapiens). As to the kind of experiment: Inhibition of human HDAC8 at 1 uM using p53 (379 to 382 residues) derived fluorogenic peptide RHKAcKAc. The gist of the method: as §2
For experiment [10], the target named is Histone deacetylase 5 (Homo sapiens) (UniProt Q9UQL6). In words: Inhibition of human HDAC5 at 1 uM using Boc-Lys(trifluoroacetyl)-AMC substrate. In short, it runs like this: as §2
Histone deacetylase 5 (Homo sapiens), sequence (Q9UQL6 whole entry): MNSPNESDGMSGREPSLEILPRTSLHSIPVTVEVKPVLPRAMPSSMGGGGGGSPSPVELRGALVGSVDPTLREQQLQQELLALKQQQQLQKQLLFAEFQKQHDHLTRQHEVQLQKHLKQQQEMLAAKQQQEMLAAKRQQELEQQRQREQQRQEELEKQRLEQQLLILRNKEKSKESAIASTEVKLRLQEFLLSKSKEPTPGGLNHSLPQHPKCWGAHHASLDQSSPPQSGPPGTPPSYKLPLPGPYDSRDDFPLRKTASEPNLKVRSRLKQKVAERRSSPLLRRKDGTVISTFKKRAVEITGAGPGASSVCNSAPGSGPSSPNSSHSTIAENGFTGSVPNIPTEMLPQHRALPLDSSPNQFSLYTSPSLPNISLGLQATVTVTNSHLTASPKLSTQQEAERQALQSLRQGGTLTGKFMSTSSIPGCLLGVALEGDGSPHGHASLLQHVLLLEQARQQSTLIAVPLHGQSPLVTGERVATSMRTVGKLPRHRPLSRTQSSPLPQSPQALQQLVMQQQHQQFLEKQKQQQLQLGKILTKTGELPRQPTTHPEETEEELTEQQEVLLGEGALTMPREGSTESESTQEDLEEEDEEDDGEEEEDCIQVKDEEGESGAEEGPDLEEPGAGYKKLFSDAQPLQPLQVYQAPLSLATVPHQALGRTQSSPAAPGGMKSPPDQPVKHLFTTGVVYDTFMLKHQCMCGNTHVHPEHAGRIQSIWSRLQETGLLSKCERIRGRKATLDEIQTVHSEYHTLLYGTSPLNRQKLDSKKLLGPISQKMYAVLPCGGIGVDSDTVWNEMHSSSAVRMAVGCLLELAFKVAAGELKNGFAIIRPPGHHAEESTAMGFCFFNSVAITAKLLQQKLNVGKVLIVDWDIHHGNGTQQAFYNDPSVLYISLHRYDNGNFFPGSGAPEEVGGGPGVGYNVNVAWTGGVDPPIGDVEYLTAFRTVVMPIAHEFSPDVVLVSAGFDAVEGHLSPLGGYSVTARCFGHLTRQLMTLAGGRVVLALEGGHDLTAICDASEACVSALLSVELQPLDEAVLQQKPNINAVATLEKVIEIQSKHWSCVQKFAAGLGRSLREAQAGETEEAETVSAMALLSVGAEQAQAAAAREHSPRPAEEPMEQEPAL
Experiment [11] has as its target Histone deacetylase 4 (Homo sapiens) (UniProt P56524). As to the kind of experiment: Inhibition of human HDAC4 at 1 uM using Boc-Lys(trifluoroacetyl)-AMC substrate. The gist of the method:
as §2

The target of experiment [12] is T3, Protein deacetylase HDAC6 (Homo sapiens). As to the kind of experiment: Inhibition of human HDAC6 at 1 uM using p53 (379 to 382 residues) derived fluorogenic peptide RHKKAc. The gist of the method:
as §2

For experiment [13], the target named is T5, Histone deacetylase (Homo sapiens) (UniProt Q13547+O15379+Q9UBN7+Q92769+Q9UQL6+Q8WUI4+Q9BY41+Q96DB2+P56524+Q9UKV0+Q969S8). As to the kind of experiment: Inhibition of HDAC in human MDA-MB-231 cells assessed as increase in histone H3K9 acetylation at 0.1 to 2.5uM incubated for 48 hrs by Western blot method. The format is cell-based. In short, it runs like this: as §1

Experiment [14] deals with T5, Histone deacetylase (Homo sapiens). As to the kind of experiment: Inhibition of HDAC in human MDA-MB-231 cells assessed as increase in histone H3 acetylation at 0.1 to 2.5uM incubated for 48 hrs by Western blot method. The format is cell-based. The gist of the method: as §1

We go through 16 molecules from ChEMBL document CHEMBL4130443, “Targeting breast cancer stem cells by novel HDAC3-selective inhibitors” (Eur J Med Chem, 2017).

Activity calls are given as the source filed them. The calls are words filed in the database; no cut-off is given here.

Histone deacetylase 3/Nuclear receptor corepressor 2 (HDAC3/NCoR2), sequence (O15379 whole entry, the tested form may be a part): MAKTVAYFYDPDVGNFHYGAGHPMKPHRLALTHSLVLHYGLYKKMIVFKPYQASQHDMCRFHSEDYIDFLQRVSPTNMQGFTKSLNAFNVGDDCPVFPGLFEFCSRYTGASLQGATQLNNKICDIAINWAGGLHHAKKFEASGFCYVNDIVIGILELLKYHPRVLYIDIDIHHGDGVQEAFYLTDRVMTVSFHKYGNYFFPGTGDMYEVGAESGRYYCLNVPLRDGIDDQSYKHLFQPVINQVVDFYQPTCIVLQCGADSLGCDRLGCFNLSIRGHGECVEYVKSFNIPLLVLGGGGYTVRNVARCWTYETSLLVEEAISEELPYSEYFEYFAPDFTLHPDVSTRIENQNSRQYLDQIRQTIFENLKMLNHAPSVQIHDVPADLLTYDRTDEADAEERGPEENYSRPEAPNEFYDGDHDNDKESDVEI
Histone deacetylase 3/Nuclear receptor corepressor 2 (HDAC3/NCoR2), sequence (Q9Y618 whole entry, further chain, the tested form may be a part): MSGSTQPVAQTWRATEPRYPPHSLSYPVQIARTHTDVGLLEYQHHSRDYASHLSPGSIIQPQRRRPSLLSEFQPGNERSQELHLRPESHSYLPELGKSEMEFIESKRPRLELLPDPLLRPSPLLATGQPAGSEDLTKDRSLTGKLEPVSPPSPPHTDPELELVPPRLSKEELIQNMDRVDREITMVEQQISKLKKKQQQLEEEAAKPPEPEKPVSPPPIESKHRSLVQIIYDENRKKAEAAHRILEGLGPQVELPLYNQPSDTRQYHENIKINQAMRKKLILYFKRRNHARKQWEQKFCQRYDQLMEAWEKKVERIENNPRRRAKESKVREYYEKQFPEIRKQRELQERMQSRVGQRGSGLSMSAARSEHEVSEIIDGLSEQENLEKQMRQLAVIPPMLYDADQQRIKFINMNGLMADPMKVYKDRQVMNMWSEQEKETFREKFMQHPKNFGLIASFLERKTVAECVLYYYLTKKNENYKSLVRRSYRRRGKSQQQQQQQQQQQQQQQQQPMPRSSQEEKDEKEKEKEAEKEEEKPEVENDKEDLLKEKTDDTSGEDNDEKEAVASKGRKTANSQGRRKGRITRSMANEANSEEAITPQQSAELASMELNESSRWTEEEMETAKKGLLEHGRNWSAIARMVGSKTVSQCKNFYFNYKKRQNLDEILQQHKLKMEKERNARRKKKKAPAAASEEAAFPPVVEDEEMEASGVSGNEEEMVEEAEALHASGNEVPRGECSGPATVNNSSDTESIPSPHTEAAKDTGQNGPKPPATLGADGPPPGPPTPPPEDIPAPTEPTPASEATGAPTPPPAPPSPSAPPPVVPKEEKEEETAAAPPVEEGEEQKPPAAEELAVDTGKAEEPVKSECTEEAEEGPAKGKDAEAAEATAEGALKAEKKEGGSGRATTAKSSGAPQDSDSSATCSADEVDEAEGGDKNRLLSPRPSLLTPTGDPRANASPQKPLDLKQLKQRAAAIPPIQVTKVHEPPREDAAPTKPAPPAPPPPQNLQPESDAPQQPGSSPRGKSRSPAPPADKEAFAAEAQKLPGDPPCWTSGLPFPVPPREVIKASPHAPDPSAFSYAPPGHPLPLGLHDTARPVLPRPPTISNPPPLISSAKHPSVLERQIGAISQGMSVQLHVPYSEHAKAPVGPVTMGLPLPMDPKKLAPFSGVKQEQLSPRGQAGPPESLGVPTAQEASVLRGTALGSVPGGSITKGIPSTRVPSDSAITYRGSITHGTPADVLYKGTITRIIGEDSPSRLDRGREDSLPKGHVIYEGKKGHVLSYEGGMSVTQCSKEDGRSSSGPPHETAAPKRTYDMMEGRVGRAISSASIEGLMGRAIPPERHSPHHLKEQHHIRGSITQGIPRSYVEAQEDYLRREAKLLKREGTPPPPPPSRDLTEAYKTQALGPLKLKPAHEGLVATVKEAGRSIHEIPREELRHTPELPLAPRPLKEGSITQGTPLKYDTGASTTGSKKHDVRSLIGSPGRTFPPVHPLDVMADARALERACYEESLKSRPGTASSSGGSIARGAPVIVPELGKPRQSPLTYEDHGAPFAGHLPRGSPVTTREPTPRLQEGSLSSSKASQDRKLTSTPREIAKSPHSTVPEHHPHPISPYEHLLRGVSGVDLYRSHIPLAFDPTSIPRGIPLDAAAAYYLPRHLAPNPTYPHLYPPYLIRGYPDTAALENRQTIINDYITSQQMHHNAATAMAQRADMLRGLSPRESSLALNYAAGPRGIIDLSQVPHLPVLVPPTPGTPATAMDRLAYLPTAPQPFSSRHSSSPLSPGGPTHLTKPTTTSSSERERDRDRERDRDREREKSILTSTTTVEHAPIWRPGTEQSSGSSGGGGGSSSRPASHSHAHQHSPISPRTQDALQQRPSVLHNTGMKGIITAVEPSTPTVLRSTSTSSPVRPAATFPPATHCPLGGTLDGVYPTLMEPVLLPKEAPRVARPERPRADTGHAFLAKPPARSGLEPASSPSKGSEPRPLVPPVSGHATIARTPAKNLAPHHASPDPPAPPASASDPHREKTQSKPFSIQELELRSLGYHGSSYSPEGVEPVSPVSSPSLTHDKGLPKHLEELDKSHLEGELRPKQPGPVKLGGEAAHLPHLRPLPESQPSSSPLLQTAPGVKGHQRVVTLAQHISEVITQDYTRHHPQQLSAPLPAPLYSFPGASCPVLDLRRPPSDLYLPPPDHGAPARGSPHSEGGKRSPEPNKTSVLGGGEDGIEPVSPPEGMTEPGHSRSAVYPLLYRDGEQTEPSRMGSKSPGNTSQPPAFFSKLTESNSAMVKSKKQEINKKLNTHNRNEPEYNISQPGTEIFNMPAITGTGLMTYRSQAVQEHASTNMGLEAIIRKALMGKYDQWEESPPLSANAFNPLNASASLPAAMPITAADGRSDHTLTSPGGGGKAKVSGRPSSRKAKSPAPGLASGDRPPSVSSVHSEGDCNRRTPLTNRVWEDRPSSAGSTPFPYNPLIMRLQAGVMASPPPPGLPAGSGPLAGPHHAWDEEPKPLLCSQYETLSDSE

Consider `C[C@@H](C(=O)Nc1ccc(C(=O)Nc2ccc(F)cc2N)cc1)c1ccccc1`, for which the IC50 in experiment [1] stood at 0.21 µM; against Histone deacetylase 1 [2], 1.8 µM; against Histone deacetylase 2 [3], 2.8 µM. Besides, the Ratio IC50 in the experiment listed under Homo sapiens is 8.6.
Regarding `CC(C)[C@@H](C(=O)Nc1ccc(C(=O)Nc2ccc(F)cc2N)nc1)c1ccccc1`, the inhibition result in experiment [4] and in experiment [5] was “inactive” in each case. In addition, the IC50 in experiment [1] is 0.08 µM; against Histone deacetylase 1 [2], 0.52 µM; against Histone deacetylase 2 [3] it was 1.1 µM. The Ratio IC50 in the experiment listed under Homo sapiens is 6.5.
For the molecule `Nc1cc(F)ccc1NC(=O)c1ccc(NC(=O)Cc2ccc(C(F)(F)F)cc2)cc1`, the inhibition in experiment [6] turned out to be 36%; at Histone deacetylase 1 [7], 41%; at Histone deacetylase 2 [8], 32%; in experiment [9], 5%; in [10], 0%; in [11], 0%. The molecule further returned an inhibition in [12] of 0%. Also, the IC50 in experiment [1] came to 0.2 µM; against Histone deacetylase 1 [2], 1.5 µM; against Histone deacetylase 2 [3], 1.3 µM.
`CC(C)(C(=O)Nc1ccc(C(=O)Nc2ccccc2N)cc1)c1ccccc1`: the inhibition in experiment [6] worked out at 36%; against Histone deacetylase 1 [7] it was 49%; against Histone deacetylase 2 [8] it was 34%; in [9], 0%; in experiment [10], 0%; in experiment [11] it was 6%. Further, in [12], the inhibition was determined as 4%.
Turning to `CC(C)[C@@H](C(=O)Nc1ccc(C(=O)Nc2ccc(F)cc2N)cc1)c1ccccc1`, the inhibition was 78% in experiment [6]; 42% at Histone deacetylase 1 [7]; 26% against Histone deacetylase 2 [8]; 6% in experiment [9]; 0% in experiment [10]; 0% in experiment [11]. In experiment [12], the inhibition stood at 0%. In addition, the IC50 in experiment [1] came out at 1 µM; at Histone deacetylase 1 [2], 1.2 µM; against Histone deacetylase 2 [3], 1.8 µM. Moreover, the Ratio IC50 in the experiment listed under Homo sapiens came to 1.2.
Consider `CC(C)[C@H](C(=O)Nc1ccc(C(=O)Nc2ccccc2N)cc1)c1ccccc1`, for which the inhibition entry in [13] and in experiment [14] was “Active” each time. In addition, the inhibition in [6] came to 30%; at Histone deacetylase 1 [7] it was 55%; at Histone deacetylase 2 [8], 31%; in experiment [9], 7%; in experiment [10], 0%; in [11], 0%. The inhibition in experiment [12] came to 20%. Moreover, the inhibition result in experiment [4] and in experiment [5] was “inactive” each time.
Consider `C[C@H](C(=O)Nc1ccc(C(=O)Nc2ccc(F)cc2N)nc1)c1ccccc1`, for which the inhibition entry in experiment [4] and in experiment [5] was “inactive” throughout. Further, the results for the IC50 (in [1]; against Histone deacetylase 1 [2]; against Histone deacetylase 2 [3]) were 0.13 µM, 1.4 µM and 2 µM, respectively.
As to `Nc1cc(F)ccc1NC(=O)c1ccc(NC(=O)C2CC2c2ccccc2)cc1` (stereo not given), the inhibition in [6] was 82%; against Histone deacetylase 1 [7] it was 0%; against Histone deacetylase 2 [8], 9%; in [9], 14%; in experiment [10], 3%; in experiment [11] it was 0%. The inhibition in experiment [12] was found to be 0%. For the same molecule, the concentration for half-maximal inhibition (IC50) in experiment [1] is 0.2 µM; on Histone deacetylase 1 [2] it was more than 10 µM; at Histone deacetylase 2 [3], more than 10 µM.
Turning to `CC(C)[C@H](C(=O)Nc1ccc(C(=O)Nc2ccc(F)cc2N)nc1)c1ccccc1`, the inhibition entry in experiment [4] and in [5] was “inactive” in each case. The results for the IC50 (in experiment [1]; at Histone deacetylase 1 [2]; on Histone deacetylase 2 [3]) were 0.3 µM, 1.5 µM and 2.5 µM, respectively.
For the molecule `C[C@@H](C(=O)Nc1ccc(C(=O)Nc2ccc(F)cc2N)nc1)c1ccccc1`, the inhibition entry in experiment [4] and in experiment [5] was “inactive” in each case. Further, the IC50 in [1] amounted to 0.58 µM; against Histone deacetylase 1 [2], 0.76 µM; at Histone deacetylase 2 [3] it was 3 µM.
For `CC[C@@H](C(=O)Nc1ccc(C(=O)Nc2ccc(F)cc2N)nc1)c1ccccc1`, the inhibition entry in [4] and in [5] was “inactive” each time. Further, the IC50 in experiment [1] is 0.06 µM; against Histone deacetylase 1 [2], 0.3 µM; at Histone deacetylase 2 [3], 0.63 µM.
On to `CC(C)[C@@H](C(=O)Nc1ccc(C(=O)Nc2ccc(C(F)(F)F)cc2N)cc1)c1ccccc1`, for which the inhibition in [6] is 0%; at Histone deacetylase 1 [7] it was 6%; against Histone deacetylase 2 [8] it was 4%; in [9], 0%; in experiment [10], 0%; in [11], 3%. Besides, in experiment [12], the inhibition amounted to 0%.
In the case of `C[C@H](C(=O)Nc1ccc(C(=O)Nc2ccc(F)cc2N)cc1)c1ccccc1`, the figures for the 50% inhibitory concentration (IC50) (in experiment [1]; against Histone deacetylase 1 [2]; on Histone deacetylase 2 [3]) were 0.23 µM, 3.2 µM and 3.4 µM, respectively. Also, in the experiment filed under Homo sapiens, the Ratio IC50 is 13.
For the molecule `CC[C@@H](C(=O)Nc1ccc(C(=O)Nc2ccc(F)cc2N)cc1)c1ccccc1`, the IC50 in experiment [1] amounted to 0.11 µM; against Histone deacetylase 1 [2], 1.2 µM; against Histone deacetylase 2 [3] it was 1.2 µM. In the experiment filed under Homo sapiens, the Ratio IC50 amounted to 10.9.
Take `Nc1ccccc1NC(=O)c1ccc(NC(=O)Cc2ccc(C(F)(F)F)cc2)cc1`: the inhibition is 33% in experiment [6]; 78% against Histone deacetylase 1 [7]; 38% against Histone deacetylase 2 [8]; 0% in experiment [9]; 0% in experiment [10]; 0% in [11]. For the same molecule, in experiment [12], the inhibition was found to be 0%.
In the case of `CC[C@H](C(=O)Nc1ccc(C(=O)Nc2ccc(F)cc2N)cc1)c1ccccc1`, the results for the IC50 (in [1]; on Histone deacetylase 1 [2]; at Histone deacetylase 2 [3]) were 0.17 µM, 2.5 µM and 4.8 µM, respectively. In the experiment listed under Homo sapiens, the Ratio IC50 was found to be 14.7.
